Here are results for 14 compounds from ChEMBL document CHEMBL5107950, “Structure-based design of haloperidol analogues as inhibitors of acetyltransferase Eis from Mycobacterium tuberculosis to overcome kanamycin resistance” (RSC Med Chem, 2021).

pIC50: −log10 of the molar value. ≈ marks a conversion by molar mass, not a printed value.

The target in one experiment is T1, N-acetyltransferase Eis (Mycobacterium tuberculosis (strain ATCC 25618 / H37Rv), UniProt P9WFK7).
T1 sequence (P9WFK7 whole entry): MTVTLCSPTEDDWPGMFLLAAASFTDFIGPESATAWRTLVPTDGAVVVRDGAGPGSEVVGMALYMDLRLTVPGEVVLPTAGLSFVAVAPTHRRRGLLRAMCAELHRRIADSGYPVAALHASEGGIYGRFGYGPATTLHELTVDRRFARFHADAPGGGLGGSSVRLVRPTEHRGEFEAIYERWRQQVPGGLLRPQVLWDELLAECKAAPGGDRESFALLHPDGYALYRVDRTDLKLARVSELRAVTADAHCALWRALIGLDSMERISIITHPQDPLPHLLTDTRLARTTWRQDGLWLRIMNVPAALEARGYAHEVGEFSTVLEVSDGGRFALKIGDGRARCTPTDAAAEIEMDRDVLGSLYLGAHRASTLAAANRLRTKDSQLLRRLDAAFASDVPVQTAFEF
Put plainly: Inhibition of Mycobacterium tuberculosis Eis assessed as Eis-mediated kanamycin acetylation preincubated for 10 mins followed by substrate addition and measured for 2 to 5 mins using acetyl-CoA as substrate in presence of kanamycin by UV-Vis spectroscopy analysis. An outline of the steps:
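Recombinant Eis (1 µM) mixed with KAN (400 µM) in 50 mM Tris-HCl pH 8.0 and preincubated 10 min with 5-fold serially diluted inhibitor (10% DMSO in buffer). Reaction started with AcCoA and DTNB (2 mM each, as added). Absorbance read every 30 s for 20 min. Initial rates (first 2-5 min) fitted to Hill plot for IC50. At least triplicate.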

In experiment [1] the test system is Mycolicibacterium smegmatis. Put plainly: Antibacterial activity against Mycobacterium smegmatis mc2 155 assessed as inhibition of bacterial growth incubated upto 3 weeks hrs by resazurin dye based double-dilution method. The class given is functional. To be noted: mc2 155, 504 h. In a few lines: (§1)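 Double-dilution broth MIC. Media: M. smegmatis, Mueller-Hinton; M. abscessus, 7H9 + 0.05% Tween80 + 0.4% glycerol; mc²6230, 7H9 + 0.05% tyloxapol, 0.5% glycerol, 10% OADC, 0.2% casamino acids, 24 µg/mL pantothenate; other mycobacteria, 7H9 + 0.05% Tween80, 0.4% glycerol, 10% ADC. Inoculum from agar set to 0.5 McFarland, then diluted 1:100.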
On the technique in general: The colour change of resazurin is a common sign of viable cells or microbes.

For experiment [2], the system named is Mycobacterium tuberculosis. The experiment is described as follows: Antibacterial activity against Mycobacterium tuberculosis H37Ra ATCC NRS22 assessed as inhibition of bacterial growth incubated upto 3 weeks hrs by resazurin dye based double-dilution method. Format: functional. To be noted: H37Ra ATCC NRS22, 504 h. An outline of the steps: as §1
The subject of experiment [3] is Mycobacteroides abscessus. The experiment is described as follows: Antibacterial activity against Mycobacterium abscessus ATCC 19977 assessed as inhibition of bacterial growth incubated upto 3 weeks hrs by resazurin dye based double-dilution method. To be noted: ATCC 19977, 504 h. Format: functional. In a few lines: as §1
The subject of experiment [4] is Mycobacterium intracellulare. Put plainly: Antibacterial activity against Mycobacterium intracellulare ATCC 13950 assessed as inhibition of bacterial growth incubated upto 3 weeks hrs by resazurin dye based double-dilution method. Format: functional. To be noted: ATCC 13950, 504 h. An outline of the steps:
as §1

The test system of a further experiment is Mycobacterium avium. Put plainly: Antibacterial activity against Mycobacterium avium ATCC 25921 assessed as inhibition of bacterial growth incubated upto 3 weeks hrs by resazurin dye based double-dilution method. To be noted: ATCC 25921, 504 h. Format: functional. An outline of the steps:
as §1

In the case of `O=C(CCCN1CCC(c2ccc(Cl)cc2)CC1)c1ccc(F)cc1`, at N-acetyltransferase Eis, the pIC50 (in general, −log10 of the IC50, conventionally taken in molar units) is 5.96. The MIC (usually the least concentration at which growth counts as inhibited) in experiment [1] was above 62.5 µM; in experiment [2], 62.5 µM (≈ 22.5 µg/mL); in experiment [3], above 62.5 µM; in experiment [4], 31.3 µM (≈ 11.3 µg/mL); in the experiment on Mycobacterium avium it was above 62.5 µM.

In the case of `CC1CCCCN1CCCOc1ccc(F)cc1` (stereo not drawn), the pIC50 at N-acetyltransferase Eis is below 3.70. For the same compound, the MIC in experiment [1] is 15.6 µM (≈ 3.92 µg/mL); in experiment [2], 7.8 µM (≈ 1.96 µg/mL); in experiment [3], above 62.5 µM; in experiment [4], 7.8 µM (≈ 1.96 µg/mL); with Mycobacterium avium, 15.6 µM (≈ 3.92 µg/mL).

For the compound `Cc1ccc(S(=O)(=O)N2CCC(O)(c3ccc(Cl)cc3)CC2)cc1`, at N-acetyltransferase Eis, the pIC50 is below 3.70. Also, the MIC (in experiment [1]; in experiment [2]; in experiment [3]; in experiment [4]; with Mycobacterium avium) was above 62.5 µM in each case.

Turning to `Cc1ccc(C(=O)CCCN2CCC(O)(c3ccc(Cl)cc3)CC2)cc1`, the negative-log IC50 (pIC50) on N-acetyltransferase Eis was 4.00. Besides, the minimum inhibitory concentration (MIC) in experiment [1] was 62.6 µM (≈ 23.3 µg/mL); in experiment [2] it was 31.3 µM (≈ 11.6 µg/mL); in experiment [3], above 62.5 µM; in experiment [4] it was above 62.5 µM; in the experiment on Mycobacterium avium, above 62.5 µM.

As for `O=C(CCCN1CCC(O)CC1)c1ccc(F)cc1`, on N-acetyltransferase Eis, the pIC50 was 6.16. Further, the minimal inhibitory concentration (MIC) (in experiment [1]; in experiment [2]; in experiment [3]; in experiment [4]; in the experiment on Mycobacterium avium) was above 62.5 µM in each case.

As for `O=C(CCCN1CC=C(n2c(=O)[nH]c3ccccc32)CC1)c1ccc(F)cc1` [DROPERIDOL], on N-acetyltransferase Eis, the negative logarithm of the IC50 (pIC50) was 4.91. The MIC in experiment [1] is above 62.5 µM; in experiment [2], 31.3 µM (≈ 11.9 µg/mL); in experiment [3], above 62.5 µM; in experiment [4] it was above 62.5 µM; with Mycobacterium avium, above 62.5 µM.

`O=C(CCCN1CCC(O)(c2ccccc2)CC1)c1ccc(F)cc1`: the negative logarithm of the IC50 (pIC50) on N-acetyltransferase Eis is 6.07. The MIC (in experiment [1]; in experiment [2]; in experiment [3]; in experiment [4]; with Mycobacterium avium) was above 62.5 µM each time.

In the case of `CC(=O)CCCN1CCC(O)(c2ccc(Cl)cc2)CC1`, the negative logarithm of the IC50 (pIC50) on N-acetyltransferase Eis is 4.40. Further, the MIC (in experiment [1]; in experiment [2]; in experiment [3]; in experiment [4]; in the experiment with Mycobacterium avium) was above 62.5 µM throughout.

`CC(C)c1ccc(C(=O)CCCN2CCC(O)(c3ccc(Cl)cc3)CC2)cc1`: the pIC50 on N-acetyltransferase Eis is below 3.70. The MIC in experiment [1] was 15.6 µM (≈ 6.24 µg/mL); in experiment [2], 7.8 µM (≈ 3.12 µg/mL); in experiment [3], 31.3 µM (≈ 12.5 µg/mL); in experiment [4], 7.8 µM (≈ 3.12 µg/mL); in the experiment with Mycobacterium avium it was above 62.5 µM.

With `O=C(CCCN1CCCCC1)c1ccc(F)cc1` [PRIMAPERONE], on N-acetyltransferase Eis, the pIC50 was 6.21. In addition, the MIC (in experiment [1]; in experiment [2]; in experiment [3]; in experiment [4]; in the experiment with Mycobacterium avium) was above 62.5 µM throughout.

For the compound `N=C(N)NCCCC(=O)c1ccc(F)cc1`, the pIC50 at N-acetyltransferase Eis is 5.96. Moreover, the MIC in experiment [1] is above 62.5 µM; in experiment [2], 31.3 µM (≈ 6.99 µg/mL); in experiment [3], above 62.5 µM; in experiment [4] it was above 62.5 µM; with Mycobacterium avium, above 62.5 µM.

For `CC1CC(C)CN(CCCOc2ccc(F)cc2)C1` (stereo not drawn), on N-acetyltransferase Eis, the pIC50 is 4.38. Moreover, the MIC in experiment [1] was 62.5 µM (≈ 16.6 µg/mL); in experiment [2], 62.5 µM (≈ 16.6 µg/mL); in experiment [3], above 62.5 µM; in experiment [4], above 62.5 µM; in the experiment on Mycobacterium avium, above 62.5 µM.

Turning to `CCc1ccc(C(=O)CCCN2CCC(O)(c3ccc(Cl)cc3)CC2)cc1`, on N-acetyltransferase Eis, the negative-log IC50 (pIC50) was 4.40. Besides, the minimum inhibitory concentration (MIC) in experiment [1] was 15.6 µM (≈ 6.02 µg/mL); in experiment [2], 15.6 µM (≈ 6.02 µg/mL); in experiment [3], 62.5 µM (≈ 24.1 µg/mL); in experiment [4], 15.6 µM (≈ 6.02 µg/mL); in the experiment on Mycobacterium avium it was 62.5 µM (≈ 24.1 µg/mL).

Consider `NNC(=O)c1ccncc1` [ISONIAZID], for which the MIC was 3.9 µM (≈ 0.535 µg/mL) in experiment [1]; at most 1 µM in experiment [2]; above 62.5 µM in experiment [3]; 3.9 µM (≈ 0.535 µg/mL) in experiment [4]; 62.5 µM (≈ 8.57 µg/mL) in the experiment on Mycobacterium avium.
